Test results: ChEMBL document CHEMBL1165950, “Design and synthesis of new potent anticancer pyrazoles with high FLT3 kinase inhibitory selectivity” (Bioorg Med Chem, 2010)

Experiments:
Type in all cases: functional
Malme-3M = assay: Cytotoxicity against human MALME-3M cells assessed as cell growth at 100 nM after 48 hrs by sulforhodamine B assay; settings: read-out: Activity
BT-549 = assay: Cytotoxicity against human BT549 cells assessed as cell growth at 100 nM after 48 hrs by sulforhodamine B assay; settings: BT-549, 48 h, read-out: Activity
Summary of the method: (§1)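 NCI-60 five-dose screen. Cells were grown in RPMI 1640 with 5% FBS and 2 mM L-glutamine, plated at 5000–40,000 cells/well and preincubated for 24 h. Time-zero plates were TCA-fixed. DMSO-solubilized drug was added at five concentrations (10-fold or ½-log serial dilutions) for 48 h at 37 °C, 5% CO2. Cells were TCA-fixed, stained with 0.4% SRB and read at 515 nm. Percent growth used time-zero, control and test absorbances.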

SNB-19 = assay: Cytotoxicity against human SNB19 cells assessed as cell growth at 10 uM; settings: read-out: Activity
Summary of the method: (§2)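 NCI-60 screen: cells grown in RPMI 1640 with 5% FBS and 2 mM L-glutamine, plated at 5000–40,000 cells/well according to doubling time, and preincubated 24 h at 37 °C, 5% CO2. The single 10 µM dose (DMSO stock) was added, then incubated 48 h. Cells were TCA-fixed and stained with 0.4% SRB, read at 515 nm, and growth % calculated against time-zero and control plates.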

SW-620 [1] = assay: Cytotoxicity against human SW620 cells assessed as cell growth at 1 uM after 48 hrs by sulforhodamine B assay; settings: SW-620, 48 h, read-out: Activity
SW-620 [2] = assay: Cytotoxicity against human SW620 cells assessed as cell growth at 10 uM after 48 hrs by sulforhodamine B assay; settings: SW-620, 48 h, read-out: Activity
OVCAR-5 = assay: Cytotoxicity against human OVCAR5 cells assessed as cell growth at 100 nM after 48 hrs by sulforhodamine B assay; settings: OVCAR-5, 48 h, read-out: Activity
HCT-15 = assay: Cytotoxicity against human HCT15 cells assessed as cell growth at 0.01 uM after 48 hrs by sulforhodamine B assay; settings: HCT-15, 48 h, read-out: Activity
SK-MEL-5 = assay: Cytotoxicity against human SK-MEL-5 cells assessed as cell growth at 0.001 uM after 48 hrs by sulforhodamine B assay; settings: SK-MEL-5, 48 h, read-out: Activity
CAKI-1 = assay: Cytotoxicity against human Caki1 cells assessed as cell growth at 10 uM; settings: read-out: Activity
Summary of the method: (§3)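 Single-dose NCI-60 screen at 10 µM. Cells were grown in RPMI 1640 with 5% FBS and 2 mM L-glutamine, then treated for 48 h at 37 °C. Protein was measured by SRB staining with absorbance at 515 nm. Percentage growth was recorded, and inhibition percentage was calculated as 100 minus growth percentage.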

CCRF-CEM = assay: Cytotoxicity against human CCRF-CEM cells assessed as cell growth at 1 uM after 48 hrs by sulforhodamine B assay; settings: read-out: Activity; summary of the method: as §1
SN12C = assay: Cytotoxicity against human SN12C cells assessed as cell growth at 10 uM; settings: read-out: Activity; summary of the method: as §2
[3] = Cytotoxicity against human RPMI8266 cells assessed as cell growth at 0.01 uM after 48 hrs by sulforhodamine B assay; settings: read-out: Activity
A549 [4] = assay: Cytotoxicity against human A549 cells assessed as cell growth at 10 uM; settings: read-out: Activity; summary of the method: as §3
HT-29 = assay: Cytotoxicity against human HT-29 cells assessed as cell growth at 10 uM; settings: read-out: Activity; summary of the method: as §3
NCI/ADR-RES = assay: Cytotoxicity against human NCI/ADR-RES cells assessed as cell growth at 0.01 uM after 48 hrs by sulforhodamine B assay; settings: read-out: Activity
OVCAR-4 = assay: Cytotoxicity against human OVCAR4 cells assessed as cell growth at 0.01 uM after 48 hrs by sulforhodamine B assay; settings: OVCAR-4, 48 h, read-out: Activity
U-251 = assay: Cytotoxicity against human U251 cells assessed as cell growth at 10 uM; settings: read-out: Activity; summary of the method: as §2
LOX IMVI = assay: Cytotoxicity against human LOXIMVI cells assessed as cell growth at 10 uM; settings: read-out: Activity; summary of the method: as §2
MDA-MB-435 = assay: Cytotoxicity against human MDA-MB-435 cells assessed as cell growth at 10 uM after 48 hrs by sulforhodamine B assay; settings: MDA-MB-435, 48 h, read-out: Activity
T47D = assay: Cytotoxicity against human T47D cells assessed as cell growth at 0.01 uM after 48 hrs by sulforhodamine B assay; settings: read-out: Activity
DU-145 [5] = assay: Cytotoxicity against human DU145 cells assessed as cell growth at 10 uM; settings: read-out: Activity; summary of the method: as §3
HCT-116 [6] = assay: Cytotoxicity against human HCT116 cells assessed as cell growth at 1 uM after 48 hrs by sulforhodamine B assay; settings: HCT-116, 48 h, read-out: Activity
A549 [7] = assay: Cytotoxicity against human A549 cells assessed as cell growth at 100 nM after 48 hrs by sulforhodamine B assay; settings: A549, 48 h, read-out: Activity; summary of the method: as §1
MDA-MB-231 = assay: Growth inhibition of human MDA-MB-231 cells after 48 hrs by sulforhodamine B assay; settings: MDA-MB-231, 48 h
Summary of the method: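 NCI 60-cell screen, five-dose mode. Cells grown in RPMI 1640 with 5% FBS and 2 mM L-glutamine and plated at 5000-40,000 cells/well according to doubling time. After 24 h preincubation, a Tz plate was TCA-fixed. Five concentrations (10-fold or 1/2 log dilutions) were applied for 48 h at 37 °C. SRB staining read at 515 nm. IC50 taken from [(Ti-Tz)/(C-Tz)]×100 = 50.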

K562 = assay: Cytotoxicity against human K562 cells assessed as cell growth at 1 uM after 48 hrs by sulforhodamine B assay; settings: K562, 48 h, read-out: Activity
NCI-H522 = assay: Cytotoxicity against human NCI-H522 cells assessed as cell growth at 0.001 uM after 48 hrs by sulforhodamine B assay; settings: NCI-H522, 48 h, read-out: Activity
DU-145 [8] = assay: Cytotoxicity against human DU145 cells assessed as cell growth at 0.001 uM after 48 hrs by sulforhodamine B assay; settings: DU-145, 48 h, read-out: Activity
HCT-116 [9] = assay: Cytotoxicity against human HCT116 cells assessed as cell growth at 0.001 uM after 48 hrs by sulforhodamine B assay; settings: HCT-116, 48 h, read-out: Activity
PC-3 = assay: Cytotoxicity against human PC3 cells assessed as cell growth at 1 uM after 48 hrs by sulforhodamine B assay; settings: PC-3, 48 h, read-out: Activity
KM12 = assay: Cytotoxicity against human KM12 cells assessed as cell growth at 0.01 uM after 48 hrs by sulforhodamine B assay; settings: KM12, 48 h, read-out: Activity
EKVX = assay: Growth inhibition of human EKVX cells after 48 hrs by sulforhodamine B assay; settings: for CC50: read-out: LC50 (the source's name)
Summary of the method: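 NCI five-dose SRB assay in RPMI 1640 with 5% FBS and 2 mM L-glutamine. Cells were preincubated 24 h, then exposed 48 h at 37 °C to five concentrations (10-fold or half-log serial dilutions from DMSO stocks). TCA fixation, SRB staining, and absorbance at 515 nm followed. IC50 was taken where [(Ti−Tz)/(C−Tz)]×100 = 50, with Tz as time-zero cell density.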

SMILES	growth at 0.1 µM (Malme-3M) [%]	growth at 0.1 µM (BT-549) [%]	growth at 10 µM (SNB-19) [%]	growth at 1 µM (SW-620 [1]) [%]	growth at 10 µM (SW-620 [2]) [%]	growth at 0.1 µM (OVCAR-5) [%]	growth at 0.01 µM (HCT-15) [%]	growth at 0.001 µM (SK-MEL-5) [%]	growth at 10 µM (CAKI-1) [%]	growth at 1 µM (CCRF-CEM) [%]	growth at 10 µM (SN12C) [%]	growth at 0.01 µM [3] [%]	growth at 10 µM (A549 [4]) [%]	growth at 10 µM (HT-29) [%]	growth at 0.01 µM (NCI/ADR-RES) [%]	growth at 0.01 µM (OVCAR-4) [%]	growth at 10 µM (U-251) [%]	growth at 10 µM (LOX IMVI) [%]	growth at 10 µM (MDA-MB-435) [%]	growth at 0.01 µM (T47D) [%]	other results
Cc1cc(O)cc(-c2nn(CC#N)cc2-c2ccnc(-c3ccc(N(C)C)cc3)c2)c1	94	87	46.4	10	-33	97	92	92	44.5	13	51.2	99	39	20.5	96	108	17.1	33.7	-31	90	growth at 10 µM (DU-145 [5]): 80.3%; growth at 1 µM (HCT-116 [6]): 2%; growth at 0.1 µM (A549 [7]): 95%; GI50 (MDA-MB-231): 2.94 µM; LC50 (MDA-MB-231): > 100 µM; TGI (MDA-MB-231): 22.6 µM; growth at 1 µM (K562): 7%; growth at 0.001 µM (NCI-H522): 87%; growth at 0.001 µM (DU-145 [8]): 103%; growth at 0.001 µM (HCT-116 [9]): 95%; growth at 1 µM (PC-3): 18%; growth at 0.01 µM (KM12): 76%; GI50 (EKVX): 3.92 µM; TGI (EKVX): 92.8 µM; CC50 (EKVX): > 100 µM
COc1cc(C)cc(-c2nn(CC#N)cc2-c2ccnc(-c3ccc(N(C)C)cc3)c2)c1	46	66	15.9	19	11	79	92	99	13.9	16	24.7	110	21.1	-7.04	99	98	-9.99	5.2	-2	104	growth at 10 µM (DU-145 [5]): 2.87%; growth at 1 µM (HCT-116 [6]): -41%; growth at 0.1 µM (A549 [7]): 36%; GI50 (MDA-MB-231): 1.09 µM; LC50 (MDA-MB-231): > 100 µM; growth at 1 µM (K562): 4%; growth at 0.001 µM (NCI-H522): 77%; growth at 0.001 µM (DU-145 [8]): 103%; growth at 0.001 µM (HCT-116 [9]): 96%; growth at 1 µM (PC-3): 17%; growth at 0.01 µM (KM12): 89%; GI50 (EKVX): 0.696 µM; TGI (EKVX): > 10 µM; CC50 (EKVX): > 100 µM
